Values after ≈ are worked out from the molar mass of the structure shown. Active and inactive are the calls of the source. No cut-off for these calls is given here.
Assays:
Plasmodium falciparum [1] = experiment: Antimalarial activity against drug-resistant Plasmodium falciparum TM90C2A; type: functional, organism-based
Plasmodium falciparum [2] = experiment: Antimalarial activity against drug-resistant Plasmodium falciparum W2; type: functional, organism-based
Plasmodium falciparum [3] = experiment: Antimalarial activity against drug-resistant Plasmodium falciparum TM91C235; type: functional, organism-based
Plasmodium falciparum [4] = experiment: Antimalarial activity against drug-resistant Plasmodium falciparum D6 infected in Aotus lemurinus lemurinus monkey; type: functional, organism-based
[5] = Cytotoxicity against mouse RAW264.7 cells by MTT assay; type: cell-based; details: read-out: LD50 (the source's name)
Method in brief: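 LC50 in RAW macrophages was determined by MTT assay, given as the mean of 2–4 experiments with range. Selectivity index = RAW LC50 / lowest P. falciparum IC50.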

[6] = Cytotoxicity against african green monkey Vero cells by MTT assay; type: cell-based; details: chlorocebus sabaeus, read-out: LC50 (the source's name)
[7] = molecular target: T1, Histone deacetylase (Plasmodium falciparum 3D7) (UniProt Q7K6A1); experiment: Inhibition of Plasmodium falciparum 3D7 histone deacetylase infected in human erythrocytes assessed as alteration of histone H3 acetylation at 100 nM after 3.5 hrs by SDS-PAGE; type: cell-based
T1 sequence (whole entry): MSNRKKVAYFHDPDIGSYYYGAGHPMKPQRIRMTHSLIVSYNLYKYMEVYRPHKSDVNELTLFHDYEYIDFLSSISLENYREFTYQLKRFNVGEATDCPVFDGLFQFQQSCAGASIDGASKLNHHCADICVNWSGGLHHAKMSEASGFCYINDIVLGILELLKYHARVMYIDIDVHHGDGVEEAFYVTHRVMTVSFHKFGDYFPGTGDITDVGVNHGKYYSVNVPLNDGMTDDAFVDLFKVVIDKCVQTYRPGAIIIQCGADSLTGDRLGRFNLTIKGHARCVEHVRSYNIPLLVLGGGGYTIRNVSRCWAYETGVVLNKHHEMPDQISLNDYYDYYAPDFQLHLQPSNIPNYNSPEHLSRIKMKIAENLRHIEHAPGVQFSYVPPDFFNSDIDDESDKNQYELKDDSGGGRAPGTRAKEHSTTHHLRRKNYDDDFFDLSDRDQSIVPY
Method in brief: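 About 3 × 10^9 erythrocytes infected with late-trophozoite P. falciparum 3D7 were exposed to compound or to DMSO vehicle for 3.5 h at 37°C, and an untreated sample was taken at the start. Histones were extracted, about 6 × 10^8 parasites were loaded per lane on SDS–15% PAGE, and loading was checked by silver stain. Western blots were probed with anti-tetraacetyl-H4 and anti-diacetyl-H3 antisera and detected by ECL.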

Mus musculus [8] = experiment: AUC in ICR mouse at 50 mg/kg/day, sc assessed as metabolite W308393 level by LC/MS analysis; type: ADME, organism-based, Plasma; set-up: route subcutaneous; details: in vivo
Method in brief: (§1)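 Male ICR mice, 8 weeks old, got one 50 mg/kg dose either orally or subcutaneously, with three groups of six mice per route. One mouse per group was killed at 15, 30 and 60 min and at 3, 6 and 24 h. Plasma was deproteinized with 2 volumes of acetonitrile and analysed by LC-MS/MS on a C18 column against 0–500 ng/ml standards, with parent and acid metabolite measured in the same sample. Each six-mouse group was treated as one "animal" and fitted to a two-compartment model. AUC was taken by the linear trapezoidal rule extrapolated to infinity, and Cmax and Tmax were read per "animal".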

Mus musculus [9] = experiment: AUC in ICR mouse at 50 mg/kg/day, po assessed as metabolite W308393 level by LC/MS analysis; type: ADME, organism-based, Plasma; set-up: route oral; details: in vivo; method in brief: as §1
[10] = molecular target: T1, Histone deacetylase (Plasmodium falciparum 3D7); experiment: Inhibition of Plasmodium falciparum 3D7 histone deacetylase infected in human erythrocytes assessed as alteration of histone H3 acetylation at 1.8 to 1000 nM after 3.5 hrs by SDS-PAGE; type: cell-based
Method in brief: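 About 3 × 10^9 late-trophozoite 3D7-infected erythrocytes were incubated with compound or DMSO vehicle for 3.5 h at 37°C, with an untreated sample taken at the start. Histones (about 6 × 10^8 parasites per lane) were run on SDS–15% PAGE, with silver stain as the loading check. Western blots were probed with anti-(tetra)acetyl-H4 and anti-(di)acetyl-H3 antisera (1:2,000) and read by ECL.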

Plasmodium falciparum [11] = experiment: Antimalarial activity against Plasmodium falciparum at 1 nM after 48 hrs; type: functional, organism-based
Method in brief: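 P. falciparum-infected erythrocytes were exposed to 1 nM for 3.5 h, then washed and returned to culture. Growth was scored 48 h later relative to matched untreated controls.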

Plasmodium falciparum [12] = experiment: Antimicrobial activity against Plasmodium falciparum; type: functional
Method in brief: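 Labeled-hypoxanthine growth inhibition assay against strains W2, D6, TM91C235 and TM90C2A, reporting IC50. Values are single determinations, or the mean of duplicates for some compounds against D6, W2 and C235. Mefloquine and chloroquine served as assay-validity controls.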

Plasmodium falciparum [13] = experiment: Antimalarial activity against Plasmodium falciparum infected mouse assessed as reduction in parasitemia at 50 mg/kg, ip; type: functional, organism-based; set-up: dose 50 mg/kg
[14] = Selectivity index, ratio of LC50 for mouse RAW264.7 cells to IC50 for Plasmodium falciparum; details: RAW264.7 cells
Plasmodium falciparum [15] = experiment: Antimalarial activity against Plasmodium falciparum infected in mouse RAW264.7 cells; type: functional, organism-based

SMILES	IC50 (Plasmodium falciparum [1])	IC50 (Plasmodium falciparum [2])	IC50 (Plasmodium falciparum [3])	IC50 (Plasmodium falciparum [4])	other results
Nc1ccccc1-c1csc(NC(=O)CCCCCCC(=O)NO)n1	0.0303 µM	0.0387 µM	0.0419 µM	0.0342 µM	–
O=C(CCCCCCC(=O)Nc1ccccc1)NO [VORINOSTAT]	–	–	–	–	CC50 [5]: 2.2 µM; CC50 [6]: 0.95 µM
O=C(CCCCCCC(=O)Nc1nc(-c2cccc(O)c2)cs1)NO	0.0016 µM	0.0027 µM	0.0017 µM	0.0027 µM	–
Nc1cc(-c2csc(NC(=O)CCCCCCC(=O)NO)n2)ccc1F	0.0038 µM	0.005 µM	0.0024 µM	0.0051 µM	–
Nc1ccc(-c2csc(NC(=O)CCCCCCC(=O)NO)n2)cc1	0.0099 µM	0.0094 µM	0.0196 µM	0.0098 µM	–
CC(/C=C/C(=O)NO)=C\[C@@H](C)C(=O)c1ccc(N(C)C)cc1	–	–	–	–	inhibition [7]: Active
O=C(CCCCCCC(=O)Nc1nc(-c2ccccc2)cs1)NO	0.0088 µM	0.0134 µM	0.0167 µM	0.0118 µM	–
Nc1cccc(-c2csc(NC(=O)CCCCCCC(=O)O)n2)c1	1.4 µM	> 1.4 µM	> 1.4 µM	> 1.4 µM	AUC (Mus musculus [8]): 400 ng·h/mL; AUC (Mus musculus [9]): 478 ng·h/mL
C[C@@H]1CC[C@H]2[C@@H](C)C(=O)O[C@@H]3O[C@@]4(C)CC[C@@H]1[C@]32OO4	–	–	–	–	inhibition [10]: inactive; Activity (Plasmodium falciparum [11]): Active
Nc1cccc(-c2csc(NC(=O)CCCCCC(=O)NO)n2)c1	0.0344 µM	0.0158 µM	0.0943 µM	0.0127 µM	–
Cc1sc(NC(=O)CCCCCCC(=O)NO)nc1-c1cccc(N)c1	0.004 µM	0.0072 µM	0.0061 µM	0.008 µM	–
Nc1cc(-c2csc(NC(=O)CCCCCCC(=O)NO)n2)ccc1Cl	0.0016 µM	0.0017 µM	0.0014 µM	0.0017 µM	–
CCC(=O)CCCCC[C@@H]1NC(=O)[C@H]2CCCCN2C(=O)[C@H]([C@@H](C)CC)NC(=O)[C@H](Cc2cn(OC)c3ccccc23)NC1=O [APICIDIN]	–	–	–	–	MIC (Plasmodium falciparum [12]): 0.125 µg/mL (≈ 0.2 µM); Activity (Plasmodium falciparum [13]): Active
Nc1cccc(-c2csc(NC(=O)CCCCc3cc(C(=O)NO)no3)n2)c1	0.0797 µM	0.0721 µM	0.15 µM	0.0585 µM	–
Nc1cccc(-c2csc(C(=O)NCCCCCCC(=O)NO)n2)c1	0.0607 µM	0.0395 µM	0.171 µM	0.0424 µM	–
Cc1cccc(-c2csc(NC(=O)CCCCCCC(=O)NO)n2)c1	0.006 µM	0.0075 µM	0.0036 µM	0.0039 µM	–
O=C(CCCCCCC(=O)Nc1nc(-c2ccc3ccccc3c2)cs1)NO	0.0059 µM	0.0064 µM	0.0031 µM	0.0033 µM	–
Nc1cccc(-c2cc(C(=O)NCCCCCCC(=O)NO)no2)c1	0.028 µM	0.0698 µM	0.0422 µM	0.0332 µM	–
COc1cccc(-c2csc(NC(=O)CCCCCCC(=O)NO)n2)c1	0.0103 µM	0.0113 µM	0.0062 µM	0.0149 µM	–
COc1ccc(-c2csc(NC(=O)CCCCCCC(=O)NO)n2)cc1N	0.001 µM	0.0012 µM	0.001 µM	0.0009 µM	selectivity ratio [14]: 3560; CC50 [5]: 3.2 µM; CC50 [6]: 0.95 µM; IC50 (Plasmodium falciparum [15]): 0.0009 µM
CN(C)c1cccc(-c2csc(NC(=O)CCCCCCC(=O)NO)n2)c1	0.0185 µM	0.0357 µM	0.0608 µM	0.0305 µM	–
O=C(CCCCCCC(=O)Nc1nc(-c2ccsc2)cs1)NO	0.0074 µM	0.017 µM	0.0065 µM	0.0075 µM	–
[N-]=[N+]=Nc1cccc(-c2csc(NC(=O)CCCCCCC(=O)NO)n2)c1	0.0088 µM	0.0178 µM	0.0193 µM	0.0097 µM	–
O=C(CCCCCCC(=O)Nc1nc(-c2cccc(F)c2)cs1)NO	0.0077 µM	0.0142 µM	0.0158 µM	0.0118 µM	–
CN(CCO)c1ccc(-c2csc(NC(=O)CCCCCCC(=O)NO)n2)cc1N	0.0009 µM	0.001 µM	0.001 µM	0.0008 µM	selectivity ratio [14]: 670; CC50 [5]: 0.54 µM; CC50 [6]: 0.95 µM; IC50 (Plasmodium falciparum [15]): 0.00081 µM
